Experimental data published in ChEMBL document CHEMBL4261491, “Synthesis and synergistic antifungal effects of monoketone derivatives of curcumin against fluconazole-resistant Candida spp” (Medchemcomm, 2017).
Values after ≈ are worked out from the molar mass of the structure shown.

Assays:
[1] = Cytotoxicity against HUVEC assessed as cell viability at 16 ug/ml after 24 hrs by MTT assay relative to control; assay type: cell-based; details: human, HUVEC cells; read-out: Activity
Summary of the method: (§1)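 HUVECs grown in DMEM with 10% FCS and 100 μg ml–1 streptomycin, 5% CO2, 37 °C. Cells exposed to compounds at 16 and 32 μg ml–1 for 24 h, then incubated with MTT solution (5 mg ml–1) for 3 h. Optical density read at 570 nm. Viability expressed as percentage relative to drug-free control.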

[2] = tested on: Candida albicans; assay: Antifungal activity against fluconazole-resistant Candida albicans clinical isolate 103 in presence of 8 ug/ml fluconazole by broth microdilution method; assay type: functional; details: for MIC80: Candida albicans, isolate 103
Summary of the method: (§2)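 Broth microdilution per CLSI/NCCLS M27-A2 against FLC-resistant clinical isolates. MIC80 read for each compound alone and with fluconazole at 8.0 μg ml–1. C. albicans ATCC 90028 served as quality control. Curcumin was the positive control.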

[3] = tested on: Candida tropicalis; assay: Antifungal activity against fluconazole-resistant Candida tropicalis clinical isolate 087 by broth microdilution method; assay type: functional; summary of the method: as §2
[4] = tested on: Pichia kudriavzevii; assay: Antifungal activity against fluconazole-resistant Candida krusei clinical isolate 2159 in presence of 8 ug/ml fluconazole by broth microdilution method; assay type: functional; details: for MIC80: Pichia kudriavzevii, isolate 2159; summary of the method: as §2
[5] = tested on: Candida tropicalis; assay: Antifungal activity against fluconazole-resistant Candida tropicalis clinical isolate 087 in presence of 8 ug/ml fluconazole by broth microdilution method; assay type: functional; details: for MIC80: Candida tropicalis, isolate 087; summary of the method: as §2
[6] = tested on: Candida albicans; assay: Antifungal activity against fluconazole-resistant Candida albicans clinical isolate 103 by broth microdilution method; assay type: functional; summary of the method: as §2
[7] = Cytotoxicity against HUVEC assessed as cell viability at 32 ug/ml after 24 hrs by MTT assay relative to control; assay type: cell-based; details: human, HUVEC cells; read-out: Activity; summary of the method: as §1
[8] = tested on: Pichia kudriavzevii; assay: Antifungal activity against fluconazole-resistant Candida krusei clinical isolate 2159 by broth microdilution method; assay type: functional; summary of the method: as §2

Row | Structure (SMILES) | viability at 24 h, 16 ug/ml [1] [%] | fractional inhibitory concentration index (FICI) [2] | MIC80 [2] [µg/mL] | MIC80 [3] [µg/mL] | fractional inhibitory concentration index (FICI) [4] | MIC80 [4] [µg/mL] | fractional inhibitory concentration index (FICI) [5] | MIC80 [5] [µg/mL] | MIC80 [6] [µg/mL] | viability at 24 h, 32 ug/ml [7] [%] | MIC80 [8] [µg/mL]
1 | O=C(/C=C/c1ccc(O)cc1)/C=C/c1ccc(O)cc1 | 87 | >1.06 | > 64 | > 64 | >1.06 | > 64 | 0.188 | 8 | > 64 | 75 | > 64
2 | O=C(/C=C(O)/C=C/c1ccc(O)c(O)c1)/C=C/c1ccc(O)c(O)c1 |  | 0.125 | 4 | 64 (≈ 188 µM) | 0.563 | 2 | 0.125 | 4 | 64 (≈ 188 µM) |  | 4 (≈ 11.8 µM)
3 | COc1ccc(/C=C/C(=O)/C=C/c2ccc(OC)c(O)c2)cc1O |  | 0.563 | 32 | > 64 | >1.06 | > 64 | 0.188 | 8 | > 64 |  | > 64
4 | O=C(/C=C/c1c(Cl)cccc1Cl)/C=C/c1c(Cl)cccc1Cl |  | >1.06 | > 64 | > 64 | >1.06 | > 64 | >1.06 | > 64 | > 64 |  | > 64
5 | O=C(/C=C/c1ccc(Cl)cc1Cl)/C=C/c1ccc(Cl)cc1Cl |  | >1.06 | > 64 | > 64 | >1.06 | > 64 | 0.313 | 16 | > 64 |  | > 64
6 | CN(C)c1ccc(/C=C/C(=O)/C=C/c2ccc(N(C)C)cc2)cc1 |  | >1.06 | > 64 | > 64 | >1.06 | > 64 | 0.563 | 32 | > 64 |  | > 64
7 | O=C(/C=C/c1cccs1)/C=C/c1cccs1 | 84 | 0.188 | 8 | > 64 | >1.06 | > 64 | >1.06 | > 64 | > 64 | 49 | > 64
8 | COc1cc(/C=C/C(=O)CC(=O)/C=C/c2ccc(O)c(OC)c2)ccc1O [CURCUMIN] | 80 | 0.188 | 8 |  | 0.188 | 8 | 0.188 | 8 |  | 22 | 
9 | O=C(/C=C/c1ccco1)/C=C/c1ccco1 |  | >1.06 | > 64 | > 64 | >1.06 | > 64 | 0.313 | 16 | > 64 |  | > 64
10 | COc1ccc(/C=C/C(=O)/C=C/c2ccc(OC)c(OC)c2)cc1OC | 67 | >1.06 | > 64 | > 64 | >1.06 | > 64 | 0.125 | 4 | > 64 | 55 | > 64
11 | O=C(/C=C/c1ccc(Br)cc1)/C=C/c1ccc(Br)cc1 |  | >1.06 | > 64 | > 64 | >1.06 | > 64 | 0.563 | 32 | > 64 |  | > 64
12 | COc1ccc(/C=C2\CC/C(=C\c3ccc(OC)c(OC)c3)C2=O)cc1OC |  | >1.06 | > 64 | > 64 | >1.06 | > 64 | 0.313 | 16 | > 64 |  | > 64
